The source of these data is ChEMBL document CHEMBL4382221, “First-in-class DAPK1/CSF1R dual inhibitors: Discovery of 3,5-dimethoxy-N-(4-(4-methoxyphenoxy)-2-((6-morpholinopyridin-3-yl)amino)pyrimidin-5-yl)benzamide as a potential anti-tauopathies agent” (Eur J Med Chem, 2019).

For series [1], the target named is T1, Death-associated protein kinase 1 (Homo sapiens, UniProt P53355). Nature of the series: Inhibition of human DAPK1 (1 to 363 residues) at 10 uM using KKLNRTLSFAEPG as substrate after 120 mins in presence of 10 uM [gamma-33P]-ATP by filtration method relative to control. In a few lines:
(§1)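 Radiometric HotSpot assay measuring substrate phosphorylation directly, with 10 μM ATP. Single-dose screen at 10 μM in duplicate, reported as mean % inhibition from two independent experiments.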
Target sequence in this assay (P53355 whole entry, looked up, the tested form may be a part): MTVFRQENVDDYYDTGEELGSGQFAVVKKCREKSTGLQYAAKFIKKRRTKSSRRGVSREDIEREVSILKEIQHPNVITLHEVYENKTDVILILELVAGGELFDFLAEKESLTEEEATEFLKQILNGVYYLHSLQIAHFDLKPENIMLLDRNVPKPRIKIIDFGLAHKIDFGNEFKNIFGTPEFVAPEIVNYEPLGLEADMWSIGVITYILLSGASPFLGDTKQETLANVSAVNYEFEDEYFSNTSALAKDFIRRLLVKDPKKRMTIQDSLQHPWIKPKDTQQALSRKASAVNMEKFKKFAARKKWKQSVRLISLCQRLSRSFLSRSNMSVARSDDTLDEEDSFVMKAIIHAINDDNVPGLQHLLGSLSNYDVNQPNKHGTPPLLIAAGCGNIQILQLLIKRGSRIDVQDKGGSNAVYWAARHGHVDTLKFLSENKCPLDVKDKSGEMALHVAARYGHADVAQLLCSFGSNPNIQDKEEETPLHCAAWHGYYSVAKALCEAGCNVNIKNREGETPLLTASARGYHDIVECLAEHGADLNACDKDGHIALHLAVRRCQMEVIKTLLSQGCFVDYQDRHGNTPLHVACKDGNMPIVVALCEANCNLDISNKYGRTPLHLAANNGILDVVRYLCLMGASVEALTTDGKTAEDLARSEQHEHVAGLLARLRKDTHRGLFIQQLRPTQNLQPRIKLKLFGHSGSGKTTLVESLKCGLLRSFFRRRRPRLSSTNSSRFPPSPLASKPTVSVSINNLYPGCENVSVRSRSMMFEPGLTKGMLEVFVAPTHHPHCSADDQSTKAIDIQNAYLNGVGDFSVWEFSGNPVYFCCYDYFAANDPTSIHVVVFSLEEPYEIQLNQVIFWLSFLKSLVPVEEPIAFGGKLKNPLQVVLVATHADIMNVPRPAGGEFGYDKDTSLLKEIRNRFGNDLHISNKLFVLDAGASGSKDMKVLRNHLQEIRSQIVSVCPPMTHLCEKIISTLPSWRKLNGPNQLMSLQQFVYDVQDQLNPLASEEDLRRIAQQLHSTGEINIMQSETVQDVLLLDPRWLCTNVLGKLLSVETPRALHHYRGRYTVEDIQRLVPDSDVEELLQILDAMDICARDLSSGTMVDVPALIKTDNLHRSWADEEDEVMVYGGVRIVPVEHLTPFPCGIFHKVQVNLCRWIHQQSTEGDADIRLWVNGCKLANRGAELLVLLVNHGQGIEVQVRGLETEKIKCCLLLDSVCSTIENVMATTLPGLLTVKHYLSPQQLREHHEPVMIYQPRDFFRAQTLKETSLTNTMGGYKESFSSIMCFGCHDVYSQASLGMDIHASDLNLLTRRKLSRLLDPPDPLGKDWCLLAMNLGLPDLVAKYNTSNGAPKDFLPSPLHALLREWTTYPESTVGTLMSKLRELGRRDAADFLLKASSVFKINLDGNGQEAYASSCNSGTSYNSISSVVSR

Series [2] deals with T2, Macrophage colony-stimulating factor 1 receptor (Homo sapiens, UniProt P07333). The series can be described thus: Inhibition of human CSF1R at 10 uM using poly[Glu:Tyr] (4:1) as substrate after 120 mins in presence of 10 uM [gamma-33P]-ATP by filtration method relative to control. A digest of the protocol:
as §1

For series [3], the target named is T1, Death-associated protein kinase 1. Nature of the series: Inhibition of DAPK1 in HEK293 tau-BiFC cells assessed as reduction in forskolin-induced tau aggregation at 50 uM after 48 hrs by Hoechst staining based HCS analysis. The class given is cell-based. In a few lines:
(§2)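 HEK293 cells expressing tau-BiFC were exposed to compounds at 50, 10 and 1 μM with forskolin (30 μM) as the tau aggregation activator for 48 h. BiFC fluorescence intensity was quantified as the read-out. Data are mean ± SD.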
Target sequence in this assay (P53355 whole entry, looked up, the tested form may be a part): as above

Series [4] shares this target. The series can be described thus: Inhibition of human DAPK1 (1 to 363 residues) using KKLNRTLSFAEPG as substrate after 120 mins in presence of 10 uM [gamma-33P]-ATP by filtration method. A digest of the protocol:
(§3)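 Radiometric HotSpot assay with direct measurement of phosphorylated substrate at 10 μM ATP. IC50 was taken from a duplicate 10-dose series, 3-fold dilutions starting at 20 μM, reported as mean.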
Target sequence in this assay (P53355 whole entry, the tested form may be a part): as the sequence (P53355 whole entry, looked up, the tested form may be a part) above

Series [5] shares this target. The series can be described thus: Inhibition of DAPK1 in HEK293 tau-BiFC cells assessed as reduction in forskolin-induced tau aggregation at 10 uM after 48 hrs by Hoechst staining based HCS analysis. The class given is cell-based. In a few lines:
as §2
Target sequence in this assay (P53355 whole entry, looked up, the tested form may be a part): as above

In series [6] the test system is BV-2. The series can be described thus: Anti-neuroinflammatory activity in mouse BV2 cells assessed as inhibition of LPS-stimulated NO production at 10 uM preincubated for 1 hr followed by LPS stimulation for 23 hrs by Griess reagent based assay relative to control. Type of series: functional. In a few lines: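 Mouse BV-2 microglia were stimulated with LPS, with or without compound at 10 μM, and NO production was measured. Values are means ± SD of five independent experiments.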

The target of series [7] is T2, Macrophage colony-stimulating factor 1 receptor. Nature of the series: Inhibition of human CSF1R using poly[Glu:Tyr] (4:1) as substrate after 120 mins in presence of 10 uM [gamma-33P]-ATP by filtration method. A digest of the protocol:
as §3

The target of series [8] is T1, Death-associated protein kinase 1. Nature of the series: Inhibition of human DAPK1 (1 to 363 residues) at 20 uM using KKLNRTLSFAEPG as substrate after 120 mins in presence of 10 uM [gamma-33P]-ATP by filtration method relative to control. In a few lines: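 Radiometric HotSpot kinase assay with 10 μM ATP. Compound tested at a single 20 μM concentration, reported as mean % inhibition from two independent experiments.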
Target sequence in this assay (P53355 whole entry, looked up, the tested form may be a part): as above

Series [9] has the same target. The series can be described thus: Inhibition of DAPK1 in HEK293 tau-BiFC cells assessed as reduction in forskolin-induced tau aggregation at 1 to 50 uM after 48 hrs by Hoechst staining based HCS analysis. The class given is cell-based. A digest of the protocol:
as §2
Target sequence in this assay (P53355 whole entry, looked up, the tested form may be a part): as above

A short description of series [10]: Effective permeability of the compound at 50 uM after 4 hrs by PAMPA. Type of series: ADME. The following applies: read-out: Peff. In a few lines: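 Parallel artificial membrane permeability assay across a BBB-PAMPA lipid membrane, reporting effective permeability (Pe) in 10^-6 cm/sec. […] Pe above 0.4 was taken as highly permeable, and above 10 as highly CNS bioavailable.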

Calls of active or inactive are those of the source. The rule behind the calls is not given here.

T2 sequence (P07333 whole entry): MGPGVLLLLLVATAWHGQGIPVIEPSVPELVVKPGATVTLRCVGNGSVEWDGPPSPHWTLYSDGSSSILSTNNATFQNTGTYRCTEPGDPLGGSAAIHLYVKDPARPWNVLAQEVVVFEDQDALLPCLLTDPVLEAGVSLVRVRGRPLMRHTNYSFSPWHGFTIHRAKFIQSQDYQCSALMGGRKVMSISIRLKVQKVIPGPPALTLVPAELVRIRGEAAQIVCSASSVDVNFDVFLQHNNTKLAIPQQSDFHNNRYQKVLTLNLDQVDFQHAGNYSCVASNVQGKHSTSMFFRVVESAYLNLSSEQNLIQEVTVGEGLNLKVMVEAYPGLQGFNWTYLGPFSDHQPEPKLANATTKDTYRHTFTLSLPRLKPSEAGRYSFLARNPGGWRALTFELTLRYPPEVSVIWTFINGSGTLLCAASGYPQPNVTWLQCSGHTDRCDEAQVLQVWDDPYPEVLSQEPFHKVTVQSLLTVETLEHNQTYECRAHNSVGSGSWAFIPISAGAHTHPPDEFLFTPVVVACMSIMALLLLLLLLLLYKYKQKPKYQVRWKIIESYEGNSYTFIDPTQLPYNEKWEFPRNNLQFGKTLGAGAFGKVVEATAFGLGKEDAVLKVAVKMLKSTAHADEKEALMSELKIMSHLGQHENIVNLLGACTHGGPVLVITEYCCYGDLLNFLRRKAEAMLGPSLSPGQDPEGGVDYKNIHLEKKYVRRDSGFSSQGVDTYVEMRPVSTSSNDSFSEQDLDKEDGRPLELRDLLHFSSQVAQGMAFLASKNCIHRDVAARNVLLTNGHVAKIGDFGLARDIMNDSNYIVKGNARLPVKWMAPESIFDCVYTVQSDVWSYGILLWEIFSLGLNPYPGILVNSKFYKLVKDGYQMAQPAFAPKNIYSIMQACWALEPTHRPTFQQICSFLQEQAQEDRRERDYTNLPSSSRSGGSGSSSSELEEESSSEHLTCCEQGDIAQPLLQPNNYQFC

Usually inhibition stands for the share of the control response that was lost under treatment. In the case of `COc1ccc(Oc2nc(Nc3ccc(N4CCOCC4)nc3)ncc2NC(N)=O)cc1`, the inhibition worked out at 19.7% in [1] and 35.4% in series [2].
As a reminder, the IC50 is the point on the concentration scale where inhibition reaches its midpoint. `COc1ccc(Oc2nc(Nc3ccc(F)cc3)ncc2NC(=O)c2cc(OC)cc(OC)c2)cc1`: in [3], the inhibition result was “Active”. Besides, the inhibition was determined as 65% in [1] and 35.2% in series [2]. In series [4], the IC50 worked out at 4.29 µM. In [5], the inhibition entry is “inactive”.
Take `COc1ccc(Oc2nc(Nc3ccc(N4CCOCC4)cc3)ncc2NC(=O)c2cc(OC)cc(OC)c2)cc1`: the inhibition result in [6] and in [5] was “inactive” each time. The inhibition result in series [3] was “Active”. The results for the concentration for half-maximal inhibition (IC50) in series [7] and in series [4] were 0.12 µM and 2.77 µM, respectively. The inhibition in series [2] turned out to be 95.3%; in [8] it was 66%.
Regarding `COc1ccc(Oc2nc(Nc3ccc(F)cc3)ncc2NC(N)=O)cc1`, the inhibition in series [1] stood at 17.1%; in series [2] it was 21%.
With `COc1ccc(Oc2nc(Nc3ccc(N4CCOCC4)cc3)ncc2NC(=O)c2cccc(OC)c2)cc1`, in [3], the inhibition entry is “Active”. The IC50 in series [7] was 0.78 µM; in series [4], 7.44 µM. The figures for the inhibition in series [1] and in series [2] were 75.1% and 91.8%, respectively.
Consider `COc1ccc(Oc2nc(Nc3ccc(N4CCOCC4)cc3)ncc2NC(=O)c2cccc(C(F)(F)F)c2)cc1`, for which the IC50 in series [7] came out at 4.89 µM; in series [4] it was 2.61 µM. Besides, the inhibition entry in [9] was “inactive”. The inhibition amounted to 74.7% in series [2] and 69.7% in series [8].
As to `CC(=O)[C@H]1CC[C@H]2[C@@H]3CCC4=CC(=O)CC[C@]4(C)[C@H]3CC[C@]12C` [PROGESTERONE], in series [10], the Papp at 4 h, 50 µM stood at 33.3 ×10⁻⁶ cm/s.
Turning to `COc1ccc(Oc2nc(Nc3ccc(N4CCCCC4)nc3)ncc2NC(N)=O)cc1`, the inhibition worked out at 31.7% in series [1] and 28.4% in series [2].
For `NC(=O)Nc1cnc(Nc2ccc(N3CCOCC3)cc2)nc1Oc1ccc(C(F)(F)F)cc1`, in series [4], the IC50 was 14.3 µM. Further, the inhibition entry in series [9] was “inactive”. Further, the inhibition in series [2] worked out at 59.6%; in series [8], 44.9%.
Regarding `COc1cccc(Oc2nc(Nc3ccc(N4CCOCC4)cc3)ncc2NC(N)=O)c1`, in [7], the IC50 came to 1.29 µM. In addition, the inhibition in series [1] worked out at 15.8%; in series [2] it was 77.6%.
Turning to `COc1ccc(Oc2nc(Nc3ccc(N4CCCCC4)nc3)ncc2NC(=O)c2cc(OC)cc(OC)c2)cc1`, the inhibition entry in [3] is “Active”. Besides, the IC50 in series [7] is 1.72 µM; in [4] it was 2.69 µM. For the same compound, the inhibition was 67.3% in [1] and 76% in [2].
Regarding `COc1ccc(Oc2nc(Nc3ccc(N4CCOCC4)cc3)ncc2NC(N)=O)cc1`, in series [7], the IC50 was 4.42 µM. Besides, the inhibition in series [2] was found to be 65%; in series [8], 10.8%.
